Published values gathered from unrelated publications.
Lines come from different studies, so protocols differ.
Target: Maternal embryonic leucine zipper kinase (MELK, Homo sapiens, UniProt Q14680)

For `C[C@H]1CC[C@H](n2c3cnccc3c3cnc(Nc4ccc5c(n4)CCN(C(=O)CO)C5)nc32)CC1`, the remaining signal was 24% (cell-free assay; 1 µM).
`CC#CC(=O)N1CCC[C@H]1c1nc(-c2ccc(C(=O)Nc3ccccn3)cc2)c2c(N)nccn12` has an inhibition of 41% (enzyme activity; inhibitor; 1 µM).
With `CCCCC(=O)Nc1ccc(-c2ccc3ncn(CCC)c(=O)c3c2)cn1` the remaining binding was 86% (binding; competition with immobilised ligand; 0.5 µM).
`CO[C@@H]1[C@H](N(C)C(=O)c2ccccc2)C[C@H]2O[C@]1(C)n1c3ccccc3c3c4c(c5c6ccccc6n2c5c31)C(=O)NC4` has an inhibition of 60% (enzyme activity; inhibitor; 1 µM).
The inhibition of `C#Cc1cc(-c2cc(Nc3nc(N[C@@H](C)c4ccc(F)cn4)ncc3Cl)n[nH]2)ccc1C=O` is reported as 34.3% (enzyme activity; inhibitor; 0.2 µM).
For `COc1ccc2oc(-c3ccc4nc(N)oc4c3)c/c(=N\c3ccccc3NC(=O)CCN)c2c1`, the remaining binding was 99% (binding; 1 µM).
`CN1CCN(C(=O)c2ccc(NC(=O)Nc3ccc(N(C)c4ccnc(Nc5ccc(CS(C)(=O)=O)cc5)n4)cc3)cc2)CC1` gave a remaining binding of 81% (binding; 1 µM).
With `C1=C/COCc2cc(ccc2OCCN2CCCC2)Nc2nccc(n2)-c2cccc(c2)COC/1` the remaining binding was 84% (binding; 0.1 µM).
